A word on the inhibition: it is the drop in the measured response relative to a control, in per cent.

A short description of data set [1]: Drug uptake in human MCF7 cells nucleus at 5 uM after 1 to 24 hrs by DAPI staining based fluorescence microscopic method. The note with it: mcf7, 5 µM. The data set is classed as ADME, subcellular. In a few lines: (§1)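 1×10^4 cells per chamber were allowed to attach and then cultured overnight. Compounds were added at 5 μM final in fresh medium for 1 h or 24 h, with untreated cells as control. Cells were then washed with DPBS and fixed in 4% paraformaldehyde for 30 min.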

Data set [2] is described as follows: Drug uptake in human HT1080 cells nucleus at 5 uM after 1 to 24 hrs by DAPI staining based fluorescence microscopic method. The data set is classed as ADME, subcellular. As to conditions: ht-1080, 5 µM. Summed up: as §1
Data set [3] deals with C2C12. Nature of the data set: Induction of ROS generation in mouse C2C12 cells at 0.5 uM after 72 hrs by H2DCFDA staining based flow cytometry relative to control. The data set is classed as cell-based. As to conditions: c2c12, 72 h.
Data set [4] has as its system C2C12. Nature of the data set: Induction of FeCl2-mediated ROS generation in mouse C2C12 cells at 0.5 uM after 72 hrs by H2DCFDA staining based flow cytometry relative to control. As to conditions: c2c12, 72 h. The data set is classed as cell-based. In a few lines:
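C2C12 cells were seeded in DMEM with 10% FBS and cultured 24 h. They were then incubated 72 h in serum-free DMEM with 10 μM Fe²⁺ (FeCl₂), with or without compound at 0.5 μM. Cells were harvested and stained with 10 μM H₂DCFDA in HBSS for 30 min at 37 °C before flow cytometry. The mean signal of 5000 cells is expressed as fold of control; experiments were done twice.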
Background: In flow cytometry, cells or beads pass a laser one at a time.

Data set [5] can be described thus: Drug uptake in human SKOV3 cells at 50 uM after 3 hrs by flow cytometry. As to conditions: sk-ov-3, 3 h. The data set is classed as ADME, cell-based.
Data set [6] in a line: Cytotoxicity against mouse C2C12 cells assessed as cell viability at 5 uM after 72 hrs by MTT assay relative to control. The data set is classed as cell-based. The note with it: read-out: Activity. Summed up:
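C2C12 mouse myoblasts grown in DMEM with 10% FBS, seeded at 10,000 cells/well 24 h before dosing. Compound exposure for 72 h at 37 °C, then MTT read-out. Viability expressed relative to untreated control, set at 100%. Run in triplicate.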
In general terms: Tetrazolium assays rely on reduction of a dye to a coloured formazan, in cell work by metabolically active cells.

A short description of data set [7]: Drug uptake in human MDA-MB-468 cells nucleus at 5 uM after 1 to 24 hrs by DAPI staining based fluorescence microscopic method. The note with it: mda-mb-468, 5 µM. The data set is classed as ADME, subcellular. In a few lines:
as §1

Data set [8] is described as follows: Drug uptake in human HT1080 cells at 50 uM after 3 hrs by flow cytometry. As to conditions: ht-1080, 3 h. The data set is classed as ADME, cell-based.
Data set [9] is described as follows: Drug uptake in human SKOV3 cells nucleus at 5 uM after 1 to 24 hrs by DAPI staining based fluorescence microscopic method. The data set is classed as ADME, subcellular. As to conditions: sk-ov-3, 5 µM. Summed up: as §1
Data set [10] is described as follows: Inhibition of cell proliferation in HEK293 cells at 5 uM after 24 hrs by MTT or MTS assay relative to control. As to conditions: human. The data set is classed as cell-based.
Data set [11] can be described thus: Inhibition of cell proliferation in HEK293 cells at 5 uM after 72 hrs by MTT or MTS assay relative to control. The data set is classed as cell-based. The note with it: human. Summed up:
(§2)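 Seeding was 5000 cells/well for HEK-293, SKOV-3 and HT-1080, and 50,000 for CCRF-CEM, 24 h before dosing. CCRF-CEM was grown in RPMI and the others in EMEM with 10% FBS. Compounds were given at 5 μM for 24 or 72 h at 37 °C, with water/0.025% DMSO as negative control. Adherent lines received fresh medium before adding MTT (595 nm) or MTS (490 nm). Background-corrected OD is expressed as percent of control; triplicate runs.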

Data set [12] relates to HT-1080. Nature of the data set: Inhibition of cell proliferation in human HT1080 cells at 5 uM after 24 hrs by MTT or MTS assay relative to control. As to conditions: for inhibition at 5 µM: HT-1080, 24 h. The data set is classed as functional. Summed up:
as §2

Data set [13] relates to HT-1080. Nature of the data set: Inhibition of cell proliferation in human HT1080 cells at 5 uM after 72 hrs by MTT or MTS assay relative to control. The data set is classed as functional. As to conditions: for inhibition at 5 µM: HT-1080, 72 h.
Data set [14] has as its system CCRF-CEM. Nature of the data set: Inhibition of cell proliferation in human CCRF-CEM cells at 5 uM after 24 hrs by MTT or MTS assay relative to control. The data set is classed as functional. In a few lines: as §2
The subject of data set [15] is CCRF-CEM. Nature of the data set: Inhibition of cell proliferation in human CCRF-CEM cells at 5 uM after 72 hrs by MTT or MTS assay relative to control. The data set is classed as functional. In a few lines:
as §2

Data set [16] has as its system SK-OV-3. Nature of the data set: Inhibition of cell proliferation in human SKOV3 cells at 5 uM after 72 hrs by MTT or MTS assay relative to control. The note with it: SK-OV-3, 72 h. The data set is classed as functional.
Data set [17] concerns SK-OV-3. Nature of the data set: Inhibition of cell proliferation in human SKOV3 cells at 5 uM after 24 hrs by MTT or MTS assay relative to control. The data set is classed as functional. As to conditions: SK-OV-3, 24 h.
The nature of data set [18]: Drug uptake in HEK293 cells at 50 uM after 3 hrs by flow cytometry. As to conditions: human, hek293, 3 h. The data set is classed as ADME, cell-based.
Data set [19] in a line: Drug uptake in human CCRF-CEM cells at 50 uM after 3 hrs by flow cytometry. The data set is classed as ADME, cell-based.
Data set [20] can be described thus: Drug uptake in human SKOV3 cells at 5 uM after 3 hrs by flow cytometry. The data set is classed as ADME, cell-based. The note with it: sk-ov-3, 3 h. Summed up: (§3)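 Adherent cells were plated at 5×10^4 per well in serum-free medium and left overnight, then exposed to 5 μM compound for 3 h at 37 °C, with untreated cells as control. Cells were washed with DPBS, trypsinised for 5 min and washed twice. Flow cytometry read the Texas Red channel, giving the mean fluorescence of 10,000 cells, in triplicate.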

Data set [21] is described as follows: Drug uptake in human HT1080 cells at 5 uM after 3 hrs by flow cytometry. The note with it: ht-1080, 3 h. The data set is classed as ADME, cell-based. In a few lines:
as §3

Activity calls are given as the source filed them. The rule behind the calls is not given here. Where a SMILES comes first, the peptide text is derived from it. The star is where a group is joined. Doxorubicin(Traut) = COc1cccc2c1C(=O)c1c(O)c3c(c(O)c1C2=O)C[C@@](O)(C(=O)CO)C[C@@H]3O[C@H]1C[C@H](NC(=N)CCCS*)[C@H](O)[C@H](C)O1; βAla = NCCC(=O)O

For the molecule `COc1cccc2c1C(=O)c1c(O)c3c(c(O)c1C2=O)C[C@@](O)(C(=O)CO)C[C@@H]3O[C@H]1C[C@H](NC(=N)CCCSSC[C@@H]2NC(=O)[C@H](CCCNC(=N)N)NC(=O)[C@H](Cc3c[nH]c4ccccc34)NC(=O)[C@H](CCCNC(=N)N)NC(=O)[C@H](Cc3c[nH]c4ccccc34)NC(=O)[C@H](CCCCNC(=O)CCN)NC(=O)[C@H](Cc3c[nH]c4ccccc34)NC(=O)[C@H](CCCNC(=N)N)NC(=O)[C@H](Cc3c[nH]c4ccccc34)NC(=O)[C@H](CCCNC(=N)N)NC2=O)[C@H](O)[C@H](C)O1` (cyclo(C(Doxorubicin(Traut))RWRWK(βAla)WRWR)), the Drug uptake result in data set [1], in [2], in data set [5], in [7], in data set [8] and in [9] was “Active” in each case. In data set [3], the “fold change (FC)” value was 1.05. Further, in [4], the Activity result is listed as “Non-Toxic”. In addition, in [6], the viability at 72 h, 5 µM turned out to be 71%.
With `COc1cccc2c1C(=O)c1c(O)c3c(c(O)c1C2=O)C[C@@](O)(C(=O)CO)C[C@@H]3O[C@H]1C[C@H](NC(=N)CCCS)[C@H](O)[C@H](C)O1`, in [10], the inhibition at 24 h, 5 µM amounted to 61%. Moreover, in data set [11], the inhibition at 72 h, 5 µM came out at 64%. Further, the inhibition at 5 µM in [12] stood at 62%; in data set [13], 68%; in data set [14] it was 48%; in data set [15] it was 73%; in data set [16], 42%. The Drug uptake entry in data set [1], in [2], in [7] and in data set [9] was “Active” each time.
Consider `COc1cccc2c1C(=O)c1c(O)c3c(c(O)c1C2=O)C[C@@](O)(C(=O)CO)C[C@@H]3O[C@H]1C[C@H](NC(=N)CCCSSc2ccccn2)[C@H](O)[C@H](C)O1`, for which, in [10], the inhibition at 24 h, 5 µM was found to be 66%. The molecule also yielded an inhibition at 72 h, 5 µM in data set [11] of 60%. For the same molecule, the inhibition at 5 µM in data set [12] is 80%; in [17] it was 72%; in data set [13], 68%; in data set [14] it was 46%; in [15], 73%; in [16] it was 39%. Further, the Drug uptake entry in data set [1], in data set [2], in data set [18], in data set [7], in data set [8] and in data set [9] was “Active” throughout. Also, the Drug uptake result in data set [19] is reported as “Active”.
Take `N=C(N)NCCC[C@@H]1NC(=O)[C@H](CS)NC(=O)[C@H](CCCNC(=N)N)NC(=O)[C@H](Cc2c[nH]c3ccccc23)NC(=O)[C@H](CCCNC(=N)N)NC(=O)[C@H](Cc2c[nH]c3ccccc23)NC(=O)[C@H](CCCCNC(=O)CCN)NC(=O)[C@H](Cc2c[nH]c3ccccc23)NC(=O)[C@H](CCCNC(=N)N)NC(=O)[C@H](Cc2c[nH]c3ccccc23)NC1=O` (cyclo(CRWRWK(βAla)WRWR)): the inhibition entry in data set [12], in [14] and in [15] was “inactive” throughout.
`COc1cccc2c1C(=O)c1c(O)c3c(c(O)c1C2=O)C[C@@](O)(C(=O)CO)C[C@@H]3O[C@H]1C[C@H](N)[C@H](O)[C@H](C)O1` [DOXORUBICIN]: the inhibition at 24 h, 5 µM in [10] is 57%. Besides, the inhibition at 5 µM in data set [12] was 66%; in data set [17], 66 to 76%; in data set [14], 45%; in data set [15] it was 69%; in data set [16], 51%. Also, the Drug uptake entry in [1], in data set [2], in data set [20], in data set [7], in data set [9] and in data set [21] was “Active” throughout. The “fold change (FC)” value in [3] came out at 1.09; in data set [4], 3.48. Also, the inhibition result in data set [13] was “inactive”. Besides, the viability at 72 h, 5 µM in [6] was 28.6%.

The values above are taken from ChEMBL document CHEMBL4325891 (Eur J Med Chem, 2019).
